Assay results published in PMC6690926 (International Journal of Nanomedicine, 2019).
*1 amine or outer side, *2 acyl side, *3 side chain or, on linkers, in order; H or OH if unused. Where a SMILES comes first, the peptide text is derived from it. Bridges are numbered along the chain shown (N, C = ends). Roman numbers before positions name the chains, in order. [ ]: non-standard residue; d: D form. Actinocin(9to1) = Cc1c2oc3c(C)ccc(C(=O)[*:1])c3nc-2c(C(=O)[*:2])c(N)c1=O; NMeV = CN[C@H](C(=O)O)C(C)C; Sar = CNCC(=O)O

Assays:
[1] = In vitro cytotoxicity of Act D; format: cell-based; settings: human, Caco-2 cells
In short: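 Caco-2 cells were seeded at 1×10^4 cells/well in DMEM with 10% FBS and cultured for 24 h. They were then exposed for 5 h to the test compound at 1, 2, 3.2 and 6 µM in HBSS. WST-8 was added for 1 h and absorbance read at 450 nm. Viability is expressed as a percentage of untreated cells; mean ± SD, n=6.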

[2] = In vitro permeability across a Caco-2 cell monolayer; format: in vitro ADME; settings: human
[3] = Parallel artificial membrane permeability assay; format: in vitro ADME; settings: PAMPA, pH 6.8
In short: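 PAMPA: donor wells held test formulation diluted in PBS pH 6.8 to 200 µg/mL drug equivalent; receiver wells held PBS pH 6.8. Plates were incubated 5 h at room temperature. Donor and receiver concentrations were measured by HPLC at 254 nm (C18; water pH 3.5/acetonitrile 80:20, 1 mL/min). Effective permeability was calculated with filter area 0.288 cm2, donor volume 0.2 mL and receiver volume 0.3 mL, using equilibrium concentration.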

[4] = In vivo pharmacokinetic study in rats; settings: Sprague-Dawley, rat, plasma, 25 mg/kg
In short: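 Male Sprague-Dawley rats (6–7 weeks, 200–250 g) received the test formulation orally in water at 25 mg/kg drug equivalent. The IV reference was 5 mg/kg aqueous drug by tail vein. Retro-orbital blood was taken into heparin plus 3.8% sodium citrate, spun at 2,500×g for 15 min at 4 °C, and plasma stored at −70 °C. Plasma was assayed by LC/MS (C18, ESI positive, m/z 428; DAMPA internal standard). Non-compartmental analysis; n=4, mean ± SD.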

Cc1c2oc3c(C)ccc(C(=O)N[C@@H]4C(=O)N[C@H](C(C)C)C(=O)N5CCC[C@H]5C(=O)N(C)CC(=O)N(C)[C@@H](C(C)C)C(=O)O[C@@H]4C)c3nc-2c(C(=O)N[C@@H]2C(=O)N[C@H](C(C)C)C(=O)N3CCC[C@H]3C(=O)N(C)CC(=O)N(C)[C@@H](C(C)C)C(=O)O[C@@H]2C)c(N)c1=O [Act D, actinomycin D] (I: T[dV]P[Sar][NMeV] / II: T[dV]P[Sar][NMeV]; ester I:1-I:C, II:1-II:C; linker I:N-II:N via Actinocin(9to1))
viability at 5 h, 3.2 µM [1]: 105 ± 6.81%

Nc1nc2[nH]cc(CCc3ccc(C(=O)N[C@@H](CCC(=O)O)C(=O)O)cc3)c2c(=O)[nH]1 [PMX, N-[4-[2-(2-amino-3,4-dihydro-4-oxo-7H-pyrrolo[2,3-d]pyrimidin-5-yl)-ethyl]-benzoyl]-L-glutamic acid]
Papp at 5 h, 100 µg/mL [2]: 1.78 ± 0.118 ×10⁻⁶ cm/s
Papp at 5 h, 200 µg/mL [3]: 0.29 ± 0.08 ×10⁻⁶ cm/s
bioavailability ([4]; oral): 5.02 ± 0.57%
AUC(0-inf) ([4]; po): 2770 ± 210 ng·h/mL
AUC(0-t) ([4]; po): 2350 ± 270 ng·h/mL
Cmax ([4]; po): 1280 ± 170 ng/mL
Tmax ([4]; po): 0.63 ± 0.25 h
half-life ([4]; po): 2.5 ± 0.45 h
